# Compound activity as filed in PubChem BioAssay.
# Most compounds without a hit are left out; they make up all but 2.8% or so of the library.
# NPY2 pot ag: NPY-Y2 potentiators or agonists, primary screen, cell-based; AID 1359, 2008; 220,000 compounds, 0.45% hits; activation, % at 3.6 µM; cells expressing NPY-Y2, potentiator/agonist read-out; Neuropeptide Y receptor type 2 (Homo sapiens), P49146; in the data active = activation above about 27%;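 note: cells stimulated with NPY near EC25 plus isoproterenol at EC100; 0% = vehicle plus submaximal agonist and 100% = vehicle plus saturating agonist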
# NPY1 pot ag: NPY-Y1 receptor potentiators or agonists, primary screen, cell-based | Neuropeptide Y receptor type 1 (Homo sapiens), P25929 | NPY-Y1 expressing cells, potentiator/agonist activation | activation, % at 3.6 µM | 220,000 compounds, 0.37% hits | AID 1304, 2008; in the data active = activation above about 33%, passing the limit was not always enough;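 note: cells stimulated with NPY at EC10 then isoproterenol at EC100; 0% = low agonist plus stimulus and 100% = saturating agonist plus stimulus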
# Target sequence (P25929 whole entry, looked up): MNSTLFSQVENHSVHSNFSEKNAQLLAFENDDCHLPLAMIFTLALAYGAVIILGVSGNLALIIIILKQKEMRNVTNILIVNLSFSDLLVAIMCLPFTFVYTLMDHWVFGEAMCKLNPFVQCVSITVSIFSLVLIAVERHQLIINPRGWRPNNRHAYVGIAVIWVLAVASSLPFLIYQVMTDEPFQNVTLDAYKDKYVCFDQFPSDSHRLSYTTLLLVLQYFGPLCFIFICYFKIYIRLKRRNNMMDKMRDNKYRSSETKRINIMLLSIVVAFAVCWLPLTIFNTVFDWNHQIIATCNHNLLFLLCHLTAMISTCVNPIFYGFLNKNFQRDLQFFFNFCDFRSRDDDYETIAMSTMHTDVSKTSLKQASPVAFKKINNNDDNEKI
# NPY-Y1 antag: NPY-Y1 receptor antagonists, primary screen, cell-based; 200,000 compounds, 1% hits; Neuropeptide Y receptor type 1 (Homo sapiens), P25929; HEK293-CNG Y1 cells, membrane potential fluorescence; NPY at EC95, then isoproterenol; inhibition, % at 3.6 µM; AID 1040, 2008;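 active = inhibition above the campaign mean inhibition of all tested compounds plus 3 SD, cut at about 20% in these data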;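 note: 0% = DMSO wells given NPY plus isoproterenol and 100% = isoproterenol alone without NPY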
#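 Test system – HEK293 Y1/CNG channel cell line · Also added – NPY agonist 25 nM, then isoproterenol 1 µM plus Ro 20-1724 25 µM · Compound dosing – one concentration, 3.6 µM, in 0.4% DMSO · Schedule – compound incubation 1 h at room temperature, readout 45 min post-stimulation · Technique – fluorescence, membrane potential probe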
# NPY Y2 blocker: NPY-Y2 receptor antagonists, primary screen, cell-based. 140,000 compounds, 0.99% hits. inhibition, % at 2.7 µM. Neuropeptide Y receptor type 2 (Homo sapiens), P49146. NPY-Y2 expressing cells, antagonist mode. AID 793, 2007; in the data active = inhibition above about 17%;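 note: 0% = vehicle with agonist challenge and 100% = reference antagonist with challenge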
# EP2 mod: EP2 receptor modulators, cAMP readout, primary screen, cell-based, HTRF cAMP, PGE2 stimulation. Prostaglandin E2 receptor EP2 subtype (Homo sapiens), P43116. 260,000 compounds, 0.83% hits. EP2-expressing cells, cAMP HTRF FRET, PGE2 co-stimulation. induction, % at 25 µM;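 active = compounds whose cAMP rise, as percent of the full-agonist control response, exceeds 60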;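 note: rat C6 glioma line stably carrying human EP2 under a CMV promoter; the protocol text gives 20 µM as final concentration; 100% = response of wells given 1 µM PGE2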
# PGE2 EP2 inh: human EP2 receptor antagonists, primary screen, TR-FRET cAMP, C6 glioma cells; C6 glioma cells expressing human EP2; cells stimulated with saturating PGE2; inhibition, % at 25 µM; 260,000 compounds, 0.52% hits; AID 1422, 2008;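 active = percent inhibition above 40 after rounding to a whole number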;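 note: rat C6 glioma host cells with rolipram phosphodiesterase inhibitor present; the protocol text gives 20 µM as final concentration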
# EP2 cAMP induct: cAMP induction in EP2, EP4, beta2-AR and parental cells, confirmation, counter-screen for EP2 modulator project, cell-based, five parallel assays, C6 glioma, HEK293 | calls only at 20 µM (by protocol) | cAMP HTRF induction; plus low (about EC15) PGE2 agonist | AID 1080, 2008 | 1,300 compounds, 47% hits | shares compounds with EP2 mod;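 active = cAMP induction above 50% in the main assay while under 30% in all four parallel counter assays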;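 note: rat C6 glioma cells stably expressing human EP2 receptor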
# * = called active by the depositor; i = inactive; nt = no result given; + = active, no number; ! = not confirmed by another sample.
SMILES,NPY2 pot ag,NPY1 pot ag,NPY-Y1 antag,NPY Y2 blocker,EP2 mod,PGE2 EP2 inh,EP2 cAMP induct
COC(=O)c1ccc(NC(=O)c2sc3nc(C)cc(C)c3c2N)cc1,nt,nt,nt,nt,-28,6,nt
C=CCSc1nc2ccccc2c(=O)n1Cc1ccccc1,-14,-18,16,nt,72*,10,+
CCN1/C(=C/C=C/C(C)=C/C=C/c2sc3ccccc3[n+]2CC)Sc2ccccc21,nt,nt,nt,nt,-97,17,nt
Nc1[nH]n2c(=O)c3c(nc2c1N=Nc1ccccc1)CCCC3,9,-12,9,3,90*,8,+
CCSc1ccccc1C(=O)Nc1ccc([N+](=O)[O-])cc1OC,2,-6,9,nt,66*,0,i
Oc1ccc(Nc2nc(N3CCCC3)c3ccccc3n2)cc1,-7,-5,2,3,-25,13,nt
Cc1cccc(C)c1NC(=O)CSc1nnc2c3c4c(sc3nc(C3CC3)n12)CCCC4,nt,nt,nt,nt,-22,10,nt
Cc1cc(C(F)(F)F)nn1CC(=O)NNC(=S)Nc1ccc(F)cc1,1,-3,-2,-2,-6,6,nt
COc1ccc(CCn2c(SCC(=O)Nc3ccccc3C)nc3ccccc3c2=O)cc1OC,nt,nt,nt,nt,-12,18,nt
O=C(Nc1ccccc1N1CCCC1)c1cc2ccccc2o1,-11,-13,6,3,91*,nt,+
CCOC(=O)C1=C(C)OC(N)=C(C#N)C1c1cc2cc(C)cc(C)c2[nH]c1=O (configuration not stated),nt,nt,nt,nt,-24,8,nt
CC(C)N(C(=O)CSc1nc2ccccc2n1Cc1ccccc1)C(C)C,0,-16,4,8,43,14,nt
O=S(Cc1cc(Sc2ccccc2)nc(-c2ccccc2)n1)c1ccccc1 (configuration not stated),8,-36,2,13,71*,8,+
CC1CCC(C(C)C)C(OCC(O)C[N+]2(C)CCOCC2)C1 (configuration not stated),nt,nt,nt,nt,-25,9,nt
COc1ccc(/C=C(\C#N)C(N)=O)cc1OC,nt,nt,nt,nt,76*,12,i
C[C@]12CC[C@@H]3c4ccc(O)cc4CC[C@H]3[C@@H]1C[C@@H](O)[C@@H]2O,10,-26,7,0,-30,17,nt
COc1cc(NC(=S)NC(=O)c2ccc(C(C)(C)C)cc2)ccc1NC(=O)c1cccs1,18,-7,1,0,43,7,nt
CCOC(=O)c1ccccc1NC1c2ccccc2C(=O)N1c1cc(C)ccn1 (configuration not stated),-5,-12,11,5,69*,10,+
Cc1ccc2nc(N3CCC(C(=O)O)CC3)nc(-c3ccccc3)c2c1,2,4,2,2,91*,13,i
CCC(C)(C)NC(=O)C(c1cccs1)N(C(=O)c1csnn1)c1ccc(Cl)cc1 (configuration not stated),nt,nt,nt,nt,-2,10,nt
COc1cc2cc(C#N)c(SCC(=O)OCc3ccccc3)nc2cc1OC,nt,nt,nt,nt,29,19,nt
O=C(CN1CCN(C(=O)N2CCOCC2)CC1)Nc1ccc(F)cc1,nt,nt,nt,nt,-3,9,nt
COc1cccc(C2CC(C(F)(F)F)n3ncc(C(=O)NCCCN4CCOCC4)c3N2)c1 (configuration not stated),nt,nt,nt,nt,-40,7,nt
CCc1ccc2nc(SCC(=O)Nc3sc4c(c3C#N)CCCC4)c(C#N)cc2c1,nt,nt,nt,nt,-3,14,nt
COc1ccccc1[C@@H]1C[C@H](OC(=O)c2cccc(N(C)C)c2)C(=O)N1C,nt,nt,nt,nt,-45,8,nt
SMILES,NPY2 pot ag,NPY1 pot ag,NPY-Y1 antag,NPY Y2 blocker,EP2 mod,PGE2 EP2 inh,EP2 cAMP induct
COc1ccc(Nc2nc(-c3cc4cccc(OC)c4oc3=O)cs2)cc1,9,-8,-1,-1,71*,6,+
COC(=O)c1c(C)[nH]c(C)c1-c1ccccc1Cl,19,0,4,3,39,14,nt
C=CCC1(C)C(=O)N(c2ccccc2)c2ccccc21 (configuration not stated),-19,-1,3,2,69*,4,i
Cc1sc2nc(C3CC3)n3c(=O)n(Cc4cccnc4)nc3c2c1C,nt,nt,nt,nt,-9,nt,nt
COc1ccc(C)cc1NC(=O)CSc1nnc2c(C)cc3cc(C)cc(C)c3n12,nt,nt,nt,nt,21,7,nt
c1ccc(-c2n[nH]nc2-c2ccccc2)cc1,-10,1,1,3,66*,4,+
CCN1CCCC1CN(Cc1ccccn1)Cc1nc2ccccc2[nH]1 (configuration not stated),nt,nt,nt,nt,-17,2,nt
Cc1ccc(O)c(N=Cc2cc(Cc3ccccc3)cc([N+](=O)[O-])c2O)c1,0,-21,2,nt,69*,6,i
CC1(C)C=Cc2c(c3c(c4c(=O)c(-c5ccc(O)cc5)coc24)OC(C)(C)CC3)O1,-7,13,-2,nt,60,13,i
CC1CCCN(c2nc3c(c(=O)[nH]2)CCN(Cc2ccccc2O)C3)C1 (configuration not stated),nt,nt,nt,nt,-44,7,nt
CCOC(=O)C(C)Sc1ncc(OC)c(Sc2ccc(Cl)cc2)n1 (configuration not stated),-22,-11,8,17,68*,2,+
COc1ccc(N=Cc2cc(Cc3ccccc3Cl)cc([N+](=O)[O-])c2O)cc1OC,-12,5,7,nt,72*,3,+
CCc1oc2ccccc2c1C(=O)c1cc(Br)c(O)c(Br)c1,-5,-14,10,12,68*!,10,i
Cc1nn2c(N3CCN(C)CC3)cc(C(C)(C)C)nc2c1-c1ccccc1,14,26,nt,nt,5,13,nt
Cc1ccc(-n2c(Cc3cccc4ccccc34)n[nH]c2=S)c(C)c1,4,3,-3,nt,61*,7,+
COc1cc(Cl)ccc1NC(=O)CN1C(=O)C2CCCN2C(=O)c2ccccc21 (configuration not stated),nt,nt,nt,nt,-6,8,nt
CCOC(=O)c1c(NC(=O)CS)sc2c1CCCC2,nt,nt,nt,nt,14,10,nt
CN(C(=O)C1CCCCC1)c1nc(-c2ccccc2)cs1,nt,nt,nt,nt,4,5,nt
CCOC(=O)c1cc(CC)sc1NC(=O)c1cc(OC)c(OC)c(OC)c1,1,-12,6,-1,68*,10,+
CCCCc1nc(SCCOC)c2c(=O)n(C)c(=O)n(C)c2n1,-5,-11,3,nt,59,6,i
CCCc1cc(=O)n2[nH]c(NCc3cccs3)nc2n1,-16,-10,7,2,71*,-1,i
CC1=NN(c2ccccc2)C(=O)/C1=C/c1cccs1,3,5,-2,2,-4,12,nt
CCS(=O)(=O)NCC1CCN(c2ncccn2)CC1,nt,nt,nt,nt,-11,2,nt
C=CCC(NCc1ccccc1)c1ccc(C)o1 (configuration not stated),4,4,0,2,39,7,nt
